# Assay outcomes from PubChem BioAssay.
# TNAP act DEA: human TNAP enzyme activators, primary screen, biochemical, luminescent, intermediate phosphate acceptor level. Alkaline phosphatase, tissue-nonspecific isozyme (Homo sapiens), P05186. purified TNAP, CDP-star luminescence, 100 mM DEA, 30 min; stronger effect = higher value; scale: 0 levamisole-inhibited, 1 vehicle-only enzyme. activation factor at 20 µM. 64,000 tested, under 10 active. AID 813, 2007;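 active = activation factor of at least 2 at 20 µM, relative to controls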
# CD11b adhes enh: enhancers of CD11b/CD18 adhesion to fibrinogen, primary screen, K562 cells, luminescence; Integrin beta-2 (Homo sapiens) + Integrin alpha-M (Homo sapiens), P05107+P11215; ATPlite luminescence; activation, % at 10 µM; actives 0.07% (n = 93,000); AID 1499, 2009;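 active = 10 µM primary screen giving 50% or more activity, confirmed by 40% or more on retest at that dose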
# SF1 activator: activators of human SF-1, primary screen, cell-based, CHO-K1, Gal4-SF-1 LBD, luciferase luminescence; CHO-K1 Gal4-SF-1 LBD luciferase reporter; % increase over DMSO SF-1-specific signal; activation, % at 10 µM; AID 522, 2006; actives 1.9% (n = 65,000); Steroidogenic factor 1 (Homo sapiens), Q13285;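 active = activation above the mean activation of all tested compounds plus 3 SD, cut at about 50% in these data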
#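 Assay system: CHO-K1 cells co-transfected with Gal4 DBD–human SF-1 LBD, 5xGal4 luciferase reporter; doses: 10 µM only; incubation: 20 h compound exposure at 37 °C after 1 h cell settling; signal: luciferase light emission; evaluation: percent activation versus DMSO; repeats: one test per compound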
# RORa activator: activators of orphan receptor RORA, primary screen, cell-based, luminescence; AID 560, 2006; activation, % at 10 µM; CHO-K1 Gal4-RORA LBD luciferase reporter; percent increase over mock-subtracted basal signal; actives 1.5% (n = 65,000);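 active = activation above the mean of all tested compounds plus 3 SD, cut at about 49% in these data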;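 also: 0% = DMSO-treated RORA cells and 100% = added signal equal to DMSO minus mock-transfected cells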
# Target sequence (P35398 whole entry, looked up, the tested form may be a part): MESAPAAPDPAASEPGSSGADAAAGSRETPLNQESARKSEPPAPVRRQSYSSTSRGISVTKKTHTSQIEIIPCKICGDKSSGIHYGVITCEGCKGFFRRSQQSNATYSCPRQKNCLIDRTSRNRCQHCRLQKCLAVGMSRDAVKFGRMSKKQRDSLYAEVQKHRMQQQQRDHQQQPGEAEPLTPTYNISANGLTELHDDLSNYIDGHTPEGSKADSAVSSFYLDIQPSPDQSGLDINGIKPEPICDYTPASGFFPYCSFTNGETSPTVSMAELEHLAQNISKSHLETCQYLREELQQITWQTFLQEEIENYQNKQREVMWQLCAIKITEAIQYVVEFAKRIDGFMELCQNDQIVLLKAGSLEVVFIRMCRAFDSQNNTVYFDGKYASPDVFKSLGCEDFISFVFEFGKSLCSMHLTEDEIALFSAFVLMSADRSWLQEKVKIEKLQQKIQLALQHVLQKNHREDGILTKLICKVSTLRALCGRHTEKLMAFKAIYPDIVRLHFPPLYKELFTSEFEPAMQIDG
# MT1-MMP txn act: MT1-MMP promoter reporter activation – cell-based, luciferase luminescence, primary screen | HT1080 MT1-MMP promoter luciferase reporter, overnight; stronger effect = higher value | activation factor at 10 µM | actives 0.16% (n = 86,000);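 active = activation factor of at least 2 for MT1-MMP transcription at 10 µM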
# Mac1 fbg inh: inhibitors of CD11b/CD18 adhesion to fibrinogen, primary screen, K562 cells, luminescence. inhibition, % at 10 µM. Integrin beta-2 (Homo sapiens) + Integrin alpha-M (Homo sapiens), P05107+P11215. ATPlite luminescence; Mn2+ added to activate the integrin. AID 1497, 2009. actives 0.54% (n = 93,000);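 active = primary inhibition of 50% or more at 10 µM, then 40% or more on retest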
# * marks the source's active call; other numbers are inactive results; . = no result given. Rows were chosen to be rich in hits. Some 2.1% of all compounds tested hit in one or more screens of this group.
SMILES,TNAP act DEA,CD11b adhes enh,SF1 activator,RORa activator,MT1-MMP txn act,Mac1 fbg inh
CC(=O)Nc1ccc(NC2=CC(=O)CC(C)(C)C2)cc1,0.9,0,10,-13,1.1,4
CCn1c(C)nc2cc(C(=O)NNS(=O)(=O)c3c(C)c(C)cc(C)c3C)ccc21,.,-2,.,.,1.2,0
Cc1onc(-c2c(Cl)cccc2Cl)c1C(=O)NC(=S)Nc1sc2c(c1C(N)=O)CCC(C)C2 (centres undefined),.,76,.,.,.,-20
COC(=O)[C@@H]1C[C@@]2(O)[C@H](O)[C@H](O)[C@H](O)C[C@H]2N1Cc1ccc(N2CCOCC2)cc1,.,.,.,.,1.1,.
COc1ccc(CN(C(=O)CO)[C@@H](CO[Si](c2ccccc2)(c2ccccc2)C(C)(C)C)c2cccc(NC(C)=O)c2OC)cc1OC,.,.,.,.,1.2,.
O=C(c1cc(-c2cccs2)on1)N1CCN(C(c2ccccc2)c2ccccc2)CC1,.,1,.,.,.,-8
O=C(COC(=O)c1cnccn1)NCc1ccccc1,.,-4,.,.,1.2,-8
Cc1ccc(C2CCN(C(=O)Nc3ccccc3)C2)cc1 (centres undefined),1,-7,58*,92*,1.5,10
CCCCN1CCc2c([nH]c3ccc(C)cc23)C1=O,0.9,4,51*,51*,0.9,-2
Clc1ccc(-n2ncc3c(NCc4ccccn4)ncnc32)cc1,1,.,74*,7,1.2,.
CN(C)c1ccc(Nc2nc(-c3cccnc3)cs2)cc1,0.8,-2,14,10,2*,7
CC(=O)c1cccc(NC(=O)COC(=O)COc2c(Cl)cc(Cl)c3ccc(C)nc23)c1,.,-4,.,.,.,-4
N#C/C(=C\c1cccc(Cl)c1)c1n[nH]c(Cn2cncn2)n1,.,-2,.,.,.,-4
CCCn1c(C)cc(C(=O)COc2ncnc3sccc23)c1C,0.8,9,53*,7,1,5
CCOC(=O)c1c(NC(=O)Cc2cccs2)sc2c1CCCC2,0.8,0,-16,-17,1.2,27
CC(=O)Nc1ccc(-c2nnc(SCC(=O)NCc3ccco3)n2C)cc1,.,0,.,.,1.1,-5
CC(C)C1N=C(c2ccc3c(c2)OCO3)CC(c2ccccc2O)N1 (centres undefined),.,4,.,.,2*,6
COc1ccc(Br)cc1/C(C)=N/NC1=NCCN1,.,-6,.,.,1.1,74*
Cc1ccc(-c2nn(C)c(=O)c3ccccc23)cc1CNC(=O)Cn1nc(-c2ccccc2)c2ccccc2c1=O,.,133*,.,.,1.3,-13
COc1ccc(CNC(=O)[C@H](C)[C@H]2C[C@]2(C)[C@H](NC(=O)OCc2ccccc2)c2ccccc2)cc1OC,.,.,.,.,1.2,.
Cc1ccc(C(=O)N/N=C(/CC(=O)c2cccs2)C(F)(F)F)cc1,.,-9,.,.,.,98*
Cc1ccc(OCC(=O)N2N=C(C(F)(F)F)CC2(O)C(C)(C)C)cc1C (centres undefined),.,-7,.,.,1.4,80*
CNC(=O)c1c(NC(=O)c2nc3ccccc3s2)sc2c1CCC2,0.9,64,72*,96*,1.9,14
COc1cccc(-c2nnc3sc(-c4ccco4)nn23)c1,0.9,-2,50*,34,1.4,23
Cc1ccccc1OCCN1C(=O)c2ccccc2C1=O,0.9,0,42,14,1.4,22
SMILES,TNAP act DEA,CD11b adhes enh,SF1 activator,RORa activator,MT1-MMP txn act,Mac1 fbg inh
Cc1cc(C(=O)COc2ncnc3sccc23)c(C)n1C1CC1,0.9,-2,11,34,1.5,5
CCCC(=O)Nc1ccc(NC(=O)c2ccccn2)cn1,1,-3,27,89*,0.9,1
O=C(Nc1cccc2ccccc12)c1cnccn1,0.8,-1,63*,15,1.6,-22
Cn1nc(-c2ccccc2F)c2cc(C(=O)Nc3ccc4c(c3)OCCO4)sc21,.,2,.,.,1.2,-1
COC(=O)[C@H](Cc1ccccc1)NC(=O)[C@H]1C[C@@H]1[C@H](NC(=O)OCc1ccccc1)c1ccccc1,.,.,.,.,1.2,.
CCOC(=O)c1ccc(N2Cc3ccccc3C2=N)cc1,.,-1,.,.,.,24
COCCNC(=O)c1cc(-c2ccccc2OC)on1,1,-2,71*,52*,1.3,-2
CCOc1cc(S(=O)(=O)N(Cc2ccccc2)Cc2ccccc2)c(OCC)cc1-n1cnnn1,.,.,.,.,1.3,.
COC(=O)[C@@]1(Cc2ccc(OC)cc2)[C@H]2c3cc(C(=O)N(C)C)n(CCN4CCNC4=O)c3C[C@H]2CN1C(=O)c1ccccc1,.,.,.,.,1.1,.
c1coc(CNc2ncnc3nc[nH]c23)c1,1,-3,3,-21,1.1,-1
Cc1nc2cc(NCc3nc4ccccc4n3Cc3ccccc3)ccc2n1C,1,-2,23,50*,1.1,38
N#C[C@H]1[C@H](c2ccccc2)[C@](C#N)(C(=O)c2ccccc2)[C@@H]2C=Cc3ccccc3N21,.,-2,.,.,.,23
O=C(Nc1ccccc1)Nc1ccc2snnc2c1,.,.,.,.,1.8,.
O=C1NC(=S)SC1=C1CCCCCC1,0.8,-3,4,-10,1.1,59*
O=C(Nc1nc2c(ccc3ccccc32)s1)c1ccco1,0.9,.,63*,59*,2.3*,.
O=C(NCCN1CCOCC1)c1cc2ccccc2o1,0.9,-4,-5,-3,.,-41
CC(C)CN1C(=O)c2ccc(C(=O)Nc3ccncc3)cc2C1=O,0.9,-3,-16,-12,0.9,82*
O=C(CC(=O)NC1CCCCC1)N/N=C/c1cccc2ccccc12,.,5,.,.,.,-4
CN(C)c1ccc(CNC(=O)[C@@]2(C)C=C[C@@H](Cc3ccccc3)N2C)cc1,.,.,.,.,1,.
CCOC(=O)C1CCN(C(=S)Nc2cc(OC)c(OC)cc2C(=O)OC)CC1,.,-6,.,.,1.1,-4
NC(=O)c1ccsc1NC(=O)COc1ccccc1,1,0,68*,30,1.3,4
COc1ccc(-c2noc(CCC(=O)NCCCN3CCC(Cc4ccccc4)CC3)n2)cc1,0.9,-4,-6,18,1.2,61*
NC(=O)c1oc2ccccc2c1NC(=O)c1nc2ccccc2s1,1,11,64*,83*,1.5,-12
O=C(Nc1cccc(Cl)c1)c1ccc2c(=O)n3c(nc2c1)CCCCC3,1,-4,59*,24,0.7,12
O=C1c2ccccc2C(=O)N1CCC1=CCCCC1,.,-4,.,.,1.6,-7
Cc1nc(C)c(CCNC(=O)c2ccccc2Br)s1,.,1,.,.,.,11
Cc1cccc2[nH]c(-c3ccc(NC(=O)c4ccco4)cc3)nc12,0.9,-1,74*,30,1.9,13
O=C(Nc1ccc(Nc2ccccc2)cc1)c1ccc(Br)o1,0.9,-1,47,49*,1.7,12
CCCC[C@@H]1C[C@H]1C(NC(=O)Cc1ccccc1)c1ccc(Cl)cc1 (some centres undefined),.,.,.,.,1.2,.
O=c1c2c3c(sc2nc2n1CCCCC2)CCCC3,0.9,-1,60*,106*,1.7,-5
